# From ChEMBL document CHEMBL2440035, “Azetidines and spiro azetidines as novel P2 units in hepatitis C virus NS3 protease inhibitors” (Bioorg Med Chem Lett, 2013)
# How the values were obtained:
# [1] = molecular target: Prothrombin (Homo sapiens, UniProt P00734); assay: Inhibition of human thrombin
# [2] = molecular target: Cathepsin S (Homo sapiens, UniProt P25774); assay: Inhibition of human cathepsin S
# [3] = molecular target: Plasminogen (Homo sapiens, UniProt P00747); assay: Inhibition of human plasmin
# Sequence of Plasminogen (P00747 97-580 limits assumed): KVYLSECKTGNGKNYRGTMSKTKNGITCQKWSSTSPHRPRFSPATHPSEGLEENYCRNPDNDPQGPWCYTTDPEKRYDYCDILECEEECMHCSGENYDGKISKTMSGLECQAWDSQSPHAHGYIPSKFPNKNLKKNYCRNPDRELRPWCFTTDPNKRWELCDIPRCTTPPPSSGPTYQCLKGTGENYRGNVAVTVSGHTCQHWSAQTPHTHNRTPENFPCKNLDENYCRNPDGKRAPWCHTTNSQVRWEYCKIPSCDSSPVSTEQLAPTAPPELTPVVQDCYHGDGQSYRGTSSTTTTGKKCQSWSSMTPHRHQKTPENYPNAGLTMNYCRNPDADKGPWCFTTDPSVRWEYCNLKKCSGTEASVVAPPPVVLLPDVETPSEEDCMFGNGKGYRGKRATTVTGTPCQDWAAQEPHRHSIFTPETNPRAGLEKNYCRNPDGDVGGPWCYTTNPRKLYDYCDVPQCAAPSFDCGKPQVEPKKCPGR
# Sequence of Plasminogen (P00747 581-810 limits assumed): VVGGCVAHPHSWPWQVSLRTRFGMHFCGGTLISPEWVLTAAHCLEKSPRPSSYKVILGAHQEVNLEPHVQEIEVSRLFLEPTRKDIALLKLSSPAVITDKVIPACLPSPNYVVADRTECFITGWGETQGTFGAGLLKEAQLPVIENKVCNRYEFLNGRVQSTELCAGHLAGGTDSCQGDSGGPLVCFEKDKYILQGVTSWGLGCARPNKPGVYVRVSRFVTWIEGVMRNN
# [4] = molecular target: T1, Neutrophil elastase (Homo sapiens) (UniProt P08246); assay: (§1) Inhibition of human neutrophil elastase
# T1 sequence (whole entry): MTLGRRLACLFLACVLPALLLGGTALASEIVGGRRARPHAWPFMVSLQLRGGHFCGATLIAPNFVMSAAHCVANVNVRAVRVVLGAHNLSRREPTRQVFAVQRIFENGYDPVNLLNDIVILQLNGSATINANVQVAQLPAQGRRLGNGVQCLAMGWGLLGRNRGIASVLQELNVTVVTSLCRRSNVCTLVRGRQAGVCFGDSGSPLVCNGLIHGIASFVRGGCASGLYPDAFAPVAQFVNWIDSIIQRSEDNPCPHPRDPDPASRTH
# [5] = molecular target: T2, Neutrophil elastase (Homo sapiens, UniProt P08246); assay: as §1
# T2 sequence (P08246 whole entry): T1 sequence (whole entry)
# [6] = test system: Hepatitis C virus; assay: Ratio of EC90 for Hepatitis C virus genotype 1b NS3/4A protease D168A mutant to EC90 Hepatitis C virus genotype 1b wild type NS3/4A protease; parameters: species or system Hepatitis C virus subtype 1b
# Summary of the method: (§2)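 Genotype 1b NS3 protease enzyme panel: wild type plus resistance mutants A156T, R155K, D168V, V36M, A156S, V170A and D168A. […] Resistance is expressed as the fold increase of each mutant's value over the wild-type value.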
# [7] = test system: Hepatitis C virus; assay: Ratio of EC50 for Hepatitis C virus genotype 1b NS3/4A protease D168A mutant to EC50 Hepatitis C virus genotype 1b wild type NS3/4A protease; parameters: species or system Hepatitis C virus subtype 1b; summary of the method: as §2
# [8] = test system: Hepatitis C virus; assay: Ratio of EC90 for Hepatitis C virus genotype 1b NS3/4A protease V170A mutant to EC90 Hepatitis C virus genotype 1b wild type NS3/4A protease; parameters: species or system Hepatitis C virus subtype 1b; summary of the method: as §2
# [9] = test system: Hepatitis C virus; assay: Inhibition of Hepatitis C virus genotype 1b NS3/4A protease V170A mutant; parameters: species or system Hepatitis C virus subtype 1b
# Summary of the method: (§3)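 Panel of genotype 1b NS3 protease enzymes (wild type and mutants). IC50 and IC90 are averages ± standard error from 2 independent assays. Fold change versus wild type given in parentheses.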
# [10] = test system: Hepatitis C virus; assay: Ratio of EC50 for Hepatitis C virus genotype 1b NS3/4A protease A156S mutant to EC50 Hepatitis C virus genotype 1b wild type NS3/4A protease; parameters: species or system Hepatitis C virus subtype 1b; summary of the method: as §2
# [11] = test system: Hepatitis C virus; assay: Inhibition of Hepatitis C virus genotype 1b NS3/4A protease A156S mutant; parameters: species or system Hepatitis C virus subtype 1b; summary of the method: as §3
# [12] = test system: Hepatitis C virus; assay: Ratio of EC90 for Hepatitis C virus genotype 1b NS3/4A protease V36M mutant to EC90 Hepatitis C virus genotype 1b wild type NS3/4A protease; parameters: species or system Hepatitis C virus subtype 1b; summary of the method: as §2
# [13] = test system: Hepatitis C virus; assay: Ratio of EC50 for Hepatitis C virus genotype 1b NS3/4A protease V36M mutant to EC50 Hepatitis C virus genotype 1b wild type NS3/4A protease; parameters: species or system Hepatitis C virus subtype 1b; summary of the method: as §2
# [14] = test system: Hepatitis C virus; assay: Inhibition of Hepatitis C virus genotype 1b NS3/4A protease V36M mutant; parameters: species or system Hepatitis C virus subtype 1b; summary of the method: as §3
# [15] = test system: Hepatitis C virus; assay: Ratio of EC90 for Hepatitis C virus genotype 1b NS3/4A protease D168V mutant to EC90 Hepatitis C virus genotype 1b wild type NS3/4A protease; parameters: species or system Hepatitis C virus subtype 1b; summary of the method: as §2
# [16] = test system: Hepatitis C virus; assay: Ratio of EC50 for Hepatitis C virus genotype 1b NS3/4A protease D168V mutant to EC50 Hepatitis C virus genotype 1b wild type NS3/4A protease; parameters: species or system Hepatitis C virus subtype 1b; summary of the method: as §2
# [17] = test system: Hepatitis C virus; assay: Inhibition of Hepatitis C virus genotype 1b NS3/4A protease D168V mutant; parameters: species or system Hepatitis C virus subtype 1b; summary of the method: as §3
# [18] = test system: Hepatitis C virus; assay: Ratio of EC90 for Hepatitis C virus genotype 1b NS3/4A protease R155K mutant to EC90 Hepatitis C virus genotype 1b wild type NS3/4A protease; parameters: species or system Hepatitis C virus subtype 1b; summary of the method: as §2
# [19] = test system: Hepatitis C virus; assay: Inhibition of Hepatitis C virus genotype 1b NS3/4A protease D168A mutant; parameters: species or system Hepatitis C virus subtype 1b; summary of the method: as §3
# [20] = test system: Hepatitis C virus; assay: Ratio of EC50 for Hepatitis C virus genotype 1b NS3/4A protease R155K mutant to EC50 Hepatitis C virus genotype 1b wild type NS3/4A protease; parameters: species or system Hepatitis C virus subtype 1b; summary of the method: as §2
# [21] = test system: Hepatitis C virus; assay: Inhibition of Hepatitis C virus genotype 1b NS3/4A protease R155K mutant; parameters: species or system Hepatitis C virus subtype 1b; summary of the method: as §3
# [22] = test system: Hepatitis C virus; assay: Ratio of EC90 for Hepatitis C virus genotype 1b NS3/4A protease A156T mutant to EC90 Hepatitis C virus genotype 1b wild type NS3/4A protease; parameters: species or system Hepatitis C virus subtype 1b; summary of the method: as §2
# [23] = test system: Hepatitis C virus; assay: Inhibition of Hepatitis C virus genotype 1b NS3/4A protease A156T mutant; parameters: species or system Hepatitis C virus subtype 1b; summary of the method: as §3
# [24] = test system: Hepatitis C virus; assay: Inhibition of Hepatitis C virus genotype 1b wild type NS3/4A protease; parameters: species or system Hepatitis C virus subtype 1b; summary of the method: as §3
# [25] = test system: Huh-7; assay: Cytotoxicity against human HuH7 cells; assay type: cell-based
# Summary of the method: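 Huh7 cytotoxicity measured together with the replicon antiviral assay, by extraction and amplification of ribosomal RNA. Each concentration run in triplicate and reported as mean.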
# [26] = test system: Vero; assay: Cytotoxicity against african green monkey Vero cells; assay type: cell-based; details: chlorocebus sabaeus
# Summary of the method: (§4)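 Cytotoxicity was profiled in three cell types: primary human peripheral blood mononuclear (PBM) cells, CEM (a human T-cell-derived line) and Vero (African green monkey kidney epithelial cells).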
# [27] = test system: CCRF-CEM; assay: Cytotoxicity against human CEM cells; assay type: cell-based; summary of the method: as §4
# [28] = test system: PBMC; assay: Cytotoxicity against human PBMC; assay type: cell-based; summary of the method: as §4
# [29] = test system: Hepatitis C virus; assay: Antiviral activity against Hepatitis C virus infected in human HuH7 cells assessed as viral RNA replication; assay type: functional, organism-based, Hepacivirus hominis; details: Huh-7
# Summary of the method: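 Subgenomic HCV replicon in Huh7 cells; inhibition of HCV RNA replication measured by extraction and amplification of HCV RNA. Each concentration run in triplicate and reported as mean; EC50 derived.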
# [30] = test system: Hepatitis C virus; assay: Ratio of EC50 for Hepatitis C virus genotype 1b NS3/4A protease V170A mutant to EC50 Hepatitis C virus genotype 1b wild type NS3/4A protease; parameters: species or system Hepatitis C virus subtype 1b; summary of the method: as §2
# [31] = test system: Hepatitis C virus; assay: Ratio of EC90 for Hepatitis C virus genotype 1b NS3/4A protease A156S mutant to EC90 Hepatitis C virus genotype 1b wild type NS3/4A protease; parameters: species or system Hepatitis C virus subtype 1b; summary of the method: as §2
# [32] = test system: Hepatitis C virus; assay: Ratio of EC50 for Hepatitis C virus genotype 1b NS3/4A protease A156T mutant to EC50 Hepatitis C virus genotype 1b wild type NS3/4A protease; parameters: species or system Hepatitis C virus subtype 1b; summary of the method: as §2
compound,measurement,setting,value
CCCC(NC(=O)C1N(C(=O)[C@@H](NC(=O)[C@@H](NC(=O)c2cnccn2)C2CCCCC2)C(C)(C)C)CC12CCCCC2)C(=O)C(=O)NC1CC1 (some centres undefined),IC50,[1],< 1 µM
same,IC90,[1],< 1.7 µM
same,IC50,[2],> 100 µM
same,IC90,[2],> 100 µM
same,IC50,[3],> 100 µM
same,IC90,[3],> 100 µM
same,IC90,[4],85 µM
same,IC50,[5],7.8 µM
same,Ratio,[6],0.8
same,Ratio EC50,[7],0.9
same,Ratio,[8],0.9
same,EC50,[9],> 1 µM
same,EC90,[9],8.7 µM
same,Ratio EC50,[10],55
same,EC50,[11],43 µM
same,EC90,[11],> 100 µM
same,Ratio,[12],7.6
same,Ratio EC50,[13],8.8
same,EC50,[14],6.9 µM
same,EC90,[14],75 µM
same,Ratio,[15],0.3
same,Ratio EC50,[16],0.5
same,EC50,[17],0.4 µM
same,EC90,[17],3.3 µM
same,Ratio,[18],6.6
same,EC50,[19],0.72 µM
same,EC90,[19],8.2 µM
same,Ratio EC50,[20],7.1
same,EC50,[21],5.5 µM
same,EC90,[21],64 µM
same,Ratio,[22],>10
same,EC50,[23],> 100 µM
same,EC90,[23],> 100 µM
same,EC50,[24],0.78 µM
same,EC90,[24],9.81 µM
same,CC50,[25],> 10 µM
same,CC50,[26],27 µM
same,CC50,[27],16 µM
same,CC50,[28],32 µM
same,EC50,[29],2.3 µM
same,EC90,[29],6.4 µM
CC[C@@H]1C[C@]1(NC(=O)[C@@H]1C[C@@H]2CN1C(=O)[C@H](C(C)(C)C)NC(=O)OCC(C)(C)CCCCc1cccc3c1CN(C3)C(=O)O2)C(=O)NS(=O)(=O)C1CC1,IC50,[1],> 100 µM
same,IC90,[1],> 100 µM
same,IC50,[2],78 µM
same,IC90,[2],> 100 µM
same,IC50,[3],> 100 µM
same,IC90,[3],> 100 µM
same,IC90,[4],> 100 µM
same,IC50,[5],> 100 µM
same,Ratio,[6],840
same,Ratio EC50,[7],390
same,Ratio,[8],0.8
same,Ratio EC50,[30],0.7
same,EC50,[9],0.0046 µM
same,EC90,[9],0.01 µM
same,Ratio,[31],1.3
same,EC50,[11],< 0.001 µM
same,EC90,[11],0.017 µM
same,Ratio,[12],7.8
same,Ratio EC50,[13],7.2
same,EC50,[14],0.045 µM
same,EC90,[14],0.1 µM
same,Ratio,[15],>77
same,EC50,[17],> 1 µM
same,EC90,[17],> 1 µM
same,EC50,[19],2.4 µM
same,EC90,[19],11 µM
same,EC50,[21],> 1 µM
same,EC90,[21],> 1 µM
same,Ratio,[22],>77
same,Ratio EC50,[32],150
same,EC50,[23],0.91 µM
same,EC90,[23],> 1 µM
same,EC50,[24],0.0062 µM
same,EC90,[24],0.013 µM
CCC[C@H](NC(=O)[C@@H]1[C@H]2CCC[C@H]2CN1C(=O)[C@@H](NC(=O)[C@@H](NC(=O)c1cnccn1)C1CCCCC1)C(C)(C)C)C(=O)C(=O)NC1CC1,IC50,[1],< 1 µM
same,IC90,[1],< 1 µM
same,IC50,[2],> 100 µM
same,IC90,[2],> 100 µM
same,IC50,[3],8.7 µM
same,IC90,[4],> 100 µM
same,Ratio,[6],0.9
same,Ratio EC50,[7],1
same,Ratio,[8],1.9
same,Ratio EC50,[30],3.3
same,EC50,[9],0.2 µM
same,EC90,[9],1.5 µM
same,Ratio,[31],66
same,Ratio EC50,[10],37
same,EC50,[11],2.2 µM
same,EC90,[11],52 µM
same,Ratio,[12],6.5
same,Ratio EC50,[13],8.5
same,EC50,[14],0.51 µM
same,EC90,[14],5.1 µM
same,Ratio,[15],0.9
same,Ratio EC50,[16],1.3
same,EC50,[17],0.08 µM
same,EC90,[17],0.74 µM
same,Ratio,[18],11
same,EC50,[19],0.58 µM
same,EC90,[19],0.69 µM
same,Ratio EC50,[20],13
same,EC50,[21],0.8 µM
same,EC90,[21],8.3 µM
same,Ratio,[22],>130
same,Ratio EC50,[32],780
same,EC50,[23],46 µM
same,EC90,[23],> 100 µM
same,EC50,[24],0.06 µM
same,EC90,[24],0.78 µM
same,CC50,[25],> 10 µM
same,EC50,[29],0.4 µM
same,EC90,[29],0.9 µM
